Test results reported in ChEMBL document CHEMBL1129736, “Bisphenolic compounds that enhance cell cation transport are found in commercial phenol red” (1996).

How the values were obtained:
[1] = K+ / Na+ ratio in HF(Human foreskin fibroblasts) cells; type: functional
HFF [2] = test: Effect of compound on Na+ ion content of HFF (Human foreskin fibroblasts) Cells at 125 ng/mL; type: functional
HFF [3] = test: Effect of compound on K+ ion content of HFF (Human foreskin fibroblasts) Cells at 125 ng/mL; type: functional
HFF [4] = test: Effect of compound on K+ ion content of HFF (Human foreskin fibroblasts) Cells at 4.8 ug/mL; type: functional
HFF [5] = test: Effect of compound on Na+ ion content of HFF (Human foreskin fibroblasts) Cells at 4.8 ug/mL; type: functional
Summary of the method: (§1)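 Human foreskin fibroblasts were grown in 6 cm dishes in DMEM with 10% FBS and antibiotics at 37 °C in CO2/air, pH 7.2-7.4, at 5 × 10⁵ to 2 × 10⁶ cells/dish. Medium was swapped for serum-free test solution by four rinses. Incubation was 45 min, or 30 min in expt III, at 37 °C. Dishes were washed six times with iced MgCl2 or MgSO4. Read-out was K⁺ or Na⁺ per dish (10⁸ × mol), mean of duplicate dishes.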

HFF [6] = test: Effect of compound on Na+ ion content of HFF (Human foreskin fibroblasts) Cells at 10 ng/mL; type: functional; summary of the method: as §1
[7] = K+ / Na+ ratio in HF(Human foreskin fibroblasts) cells at 100 ng/mL; type: functional
Summary of the method: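 HF cells were in 6 cm dishes at 5 × 10⁵ to 2 × 10⁶ cells/dish. Growth medium was replaced with serum-free test solution by four rapid rinses. Incubation was 45 min at 37 °C in CO2/air. Dishes were rinsed six times with iced 0.1 M MgCl2 and intracellular K⁺ and Na⁺ were assayed. The K⁺/Na⁺ ratio is the mean of duplicate dishes.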

HFF [8] = test: Effect of compound on Na+ ion content of HFF (Human foreskin fibroblasts) Cells at 30 ng/mL; type: functional; summary of the method: as §1
HFF [9] = test: Effect of compound on K+ ion content of HFF (Human foreskin fibroblasts) Cells at 100 ng/mL; type: functional; summary of the method: as §1
HFF [10] = test: Effect of compound on K+ ion content of HFF (Human foreskin fibroblasts) Cells at 30 ng/mL; type: functional; summary of the method: as §1
HFF [11] = test: Effect of compound on K+ ion content of HFF (Human foreskin fibroblasts) Cells at 10 ng/mL; type: functional; summary of the method: as §1
HFF [12] = test: Effect of compound on Na+ ion content of HFF (Human foreskin fibroblasts) Cells at 0.03 ug/mL; type: functional; summary of the method: as §1
HFF [13] = test: Effect of compound on K+ ion content of HFF (Human foreskin fibroblasts) Cells at 4.8 ug/mL (Expt II); type: functional; summary of the method: as §1
HFF [14] = test: Effect of compound on Na+ ion content of HFF (Human foreskin fibroblasts) Cells at 4.8 ug/mL (Expt II); type: functional; summary of the method: as §1
HFF [15] = test: Effect of compound on Na+ ion content of HFF (Human foreskin fibroblasts) Cells at 4.8 ug/mL (Expt III); type: functional; summary of the method: as §1
HFF [16] = test: Effect of compound on K+ ion content of HFF (Human foreskin fibroblasts) Cells at 4.8 ug/mL (Expt III); type: functional; summary of the method: as §1
HFF [17] = test: Effect of compound on Na+ ion content of HFF (Human foreskin fibroblasts) Cells at 2.4 ug/mL; type: functional; summary of the method: as §1
HFF [18] = test: Effect of compound on K+ ion content of HFF (Human foreskin fibroblasts) Cells at 2.4 ug/mL; type: functional; summary of the method: as §1
HFF [19] = test: Effect of compound on Na+ ion content of HFF Cells at 4.8 ug/mL; type: functional, Homo sapiens
HFF [20] = test: Effect of compound on K+ ion content of HFF (Human foreskin fibroblasts) Cells at 31 ng/mL; type: functional; summary of the method: as §1
HFF [21] = test: Effect of compound on Na+ ion content of HFF (Human foreskin fibroblasts) Cells at 62.5 ng/mL; type: functional; summary of the method: as §1
HFF [22] = test: Effect of compound on Na+ ion content of HFF (Human foreskin fibroblasts) Cells at 31 ng/mL; type: functional; summary of the method: as §1
HFF [23] = test: Effect of compound on Na+ ion content of HFF (Human foreskin fibroblasts) Cells at 15.6 ng/mL; type: functional; summary of the method: as §1
HFF [24] = test: Effect of compound on K+ ion content of HFF (Human foreskin fibroblasts) Cells at 15.6 ng/mL; type: functional; summary of the method: as §1
HFF [25] = test: Effect of compound on K+ ion content of HFF (Human foreskin fibroblasts) Cells at 62.5 ng/mL; type: functional; summary of the method: as §1
HFF [26] = test: Effect of compound on Na+ ion content of HFF (Human foreskin fibroblasts) Cells at 3 ug/mL; type: functional
HFF [27] = test: Effect of compound on K+ ion content of HFF (Human foreskin fibroblasts) Cells at 3 ug/mL; type: functional
HFF [28] = test: Effect of compound on K+ ion content of HFF (Human foreskin fibroblasts) Cells at 0.03 ug/mL; type: functional; summary of the method: as §1
HFF [29] = test: Effect of compound on Na+ ion content of HFF (Human foreskin fibroblasts) Cells at 0.3 ug/mL; type: functional; summary of the method: as §1
HFF [30] = test: Effect of compound on K+ ion content of HFF (Human foreskin fibroblasts) Cells at 0.3 ug/mL; type: functional; summary of the method: as §1
HFF [31] = test: Effect of compound on K+ ion content of HFF (Human foreskin fibroblasts) Cells at 0.1 ug/mL; type: functional; summary of the method: as §1
HFF [32] = test: Effect of compound on Na+ ion content of HFF (Human foreskin fibroblasts) Cells at 0.1 ug/mL; type: functional; summary of the method: as §1

With `C=C[C@H]1CN2CC[C@H]1C[C@H]2[C@H](O)c1ccnc2ccc(OC)cc12.Oc1ccc(C2(c3ccc(O)cc3)c3ccccc3-c3cc(O)ccc32)cc1` the K+/Na+ ratio [1] was 0.91, the “Na+ ion content” value (HFF [2]) was 2200000000 and the “K+ Ion content” value (HFF [3]) was 2000000000.

For `C=C[C@H]1CN2CC[C@H]1C[C@H]2[C@H](O)c1ccnc2ccc(OC)cc12.Oc1ccc(C2(c3ccc(O)cc3)c3ccccc3Oc3ccccc32)cc1`, the K+/Na+ ratio [1] was 2.3, the K+ Ion content (HFF [4]) was 270 nmol/dish and the “Na+ ion content” value (HFF [5]) was 1200000000.

For `Oc1ccc(C2(c3ccc(O)cc3)c3ccccc3-c3c(O)cccc32)cc1`, the “Na+ ion content” value (HFF [6]) was 710000000, the K+/Na+ ratio [7] was 0.29 and the Na+ ion content (HFF [8]) was 110 nmol/dish. For the same compound, the K+ Ion content (HFF [9]) was 67 nmol/dish, the K+ Ion content (HFF [10]) was 240 nmol/dish and the K+ Ion content (HFF [11]) was 300 nmol/dish. For the same compound, the Na+ ion content (HFF [12]) was 1.1e+09.

In the case of `Oc1ccc(C2(c3ccc(O)cc3)c3ccccc3Oc3ccccc32)cc1`, the K+ Ion content (HFF [13]) is reported as 240 nmol/dish, the Na+ ion content (HFF [14]) is reported as 270 nmol/dish and the Na+ ion content (HFF [15]) is reported as 290 nmol/dish. For the same compound, the K+ Ion content (HFF [16]) was 25 nmol/dish, the Na+ ion content (HFF [17]) was 190 nmol/dish and the K+ Ion content (HFF [18]) was 340 nmol/dish.

With `COc1ccc(CCN(C)CCCC(C#N)(c2ccc(OC)c(OC)c2)C(C)C)cc1OC.Oc1ccc(C2(c3ccc(O)cc3)c3ccccc3Oc3ccccc32)cc1` (centres undefined) the K+/Na+ ratio [1] was 3.4, the “Na+ ion content” value (HFF [19]) was 1100000000 and the K+ Ion content (HFF [4]) was 370 nmol/dish.

With `COc1ccc(CCN(C)CCCC(C#N)(c2ccc(OC)c(OC)c2)C(C)C)cc1OC.Oc1ccc(C2(c3ccc(O)cc3)c3ccccc3-c3cc(O)ccc32)cc1` (centres undefined) the K+/Na+ ratio [1] was 1.3, the “Na+ ion content” value (HFF [2]) was 1600000000 and the “K+ Ion content” value (HFF [3]) was 2000000000.

In the case of `Oc1ccc(C2(c3ccc(O)cc3)c3ccccc3-c3cc(O)ccc32)cc1`, the K+ Ion content (HFF [20]) is reported as 270 nmol/dish, the Na+ ion content (HFF [21]) is reported as 290 nmol/dish and the “Na+ ion content” value (HFF [22]) is reported as 1200000000. For the same compound, the “Na+ ion content” value (HFF [23]) was 800000000, the “Na+ ion content” value (HFF [2]) was 3800000000 and the K+ Ion content (HFF [24]) was 3e+09. The K+ Ion content (HFF [25]) was 100 nmol/dish and the “K+ Ion content” value (HFF [3]) was 520000000.

With `COc1ccc(CCN(C)CCCC(C#N)(c2ccc(OC)c(OC)c2)C(C)C)cc1OC.Oc1ccc(C2(c3ccc(O)cc3)c3ccccc3-c3ccc(O)cc32)cc1` (centres undefined) the “Na+ ion content” value (HFF [26]) was 2100000000, the K+/Na+ ratio [1] was 0.71 and the K+ Ion content (HFF [27]) was 150 nmol/dish.

With `Oc1ccc(C2(c3ccc(O)cc3)c3ccccc3-c3ccc(O)cc32)cc1` the “Na+ ion content” value (HFF [26]) was 3900000000, the K+ Ion content (HFF [28]) was 280 nmol/dish and the “Na+ ion content” value (HFF [29]) was 3500000000. The K+ Ion content (HFF [30]) was 38 nmol/dish, the “K+ Ion content” value (HFF [31]) was 870000000 and the “Na+ ion content” value (HFF [12]) was 350000000. For the same compound, the K+ Ion content (HFF [27]) was 55 nmol/dish and the “Na+ ion content” value (HFF [32]) was 2400000000.
